Experimental data published in the array DNA melting data of Ke et al. (doi:10.1101/2024.01.08.574731).

Tests used:
[1] = melting temperature; fluorescence melt of hairpins on a sequencing array, two-state fit, raised by 9.35 °C to match UV melts; settings: sodium 0.088 M
Summary of the method: (§1)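 Melting temperature and folding enthalpy were derived from bootstrapped two-state fits. The fitted temperatures were raised by 9.35 °C to agree with UV melts, and four replicates were combined by inverse variance. The underlying data were Cy3 fluorescence images of library hairpins, with annealed Cy3 and quencher oligos, on a sequenced MiSeq flow cell in 50 mM Na-HEPES pH 8.0, 25 mM NaCl, taken in 2.5 °C steps up to 60 °C, normalised to pre-quench Cy3 and to control constructs.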

[2] = folding enthalpy; higher = less favourable; fluorescence melt of hairpins on a sequencing array, two-state fit; settings: sodium 0.088 M
Summary of the method: as §1

Sequence	Tm [1] [°C]	folding enthalpy [2] [kJ/mol]
GTCTTCGCGAAAGCGGAC (((..(((....))))))	30.4	-44.2
GGGCATACGAAAGTACCC (((..(((....))))))	34.7	-82.1
GATCACGGTGGTGATC ((((((....))))))	58.3	-156
GTAGCGCGAAAGCGGTAC (((.(((....))).)))	68.8	-106
GCGGACTTCCGC ((((....))))	57.4	-97
GCTTTGGGAAACCAAAGC (((((((....)))))))	65	-197
GTCCGCGAAAGCGCCGAC ((((((....)))..)))	36.9	-46.4
GCACTTCCGAAAGGATGC (((..(((....))))))	37.9	-74.2
GGCCAGGGAAACCCAGCC (((..((....))..)))	42.1	-128
GCGGCCTCCCGC ((((....))))	56.3	-93.3
GCTCTCGCGAAAGCGAGC (((..(((....))))))	38.3	-19.1
GTAAGTGGAAACACCTAC (((.(((....))).)))	29.2	-70.3
GTAACGGCGAAAGCCTAC (((..(((....))))))	20.7	-37.9
GTTGTACGAAAGTATAAC (((.(((....))).)))	47.6	-113
GCGGAGCCCCGC ((((....))))	55.8	-44.9
GCGGCTTACCGC ((((....))))	61.2	-109
GTAGTAGGAAACTACCAC ((.((((....)))).))	32.2	-71.8
GTCGAAGGAAACTTTGAC (((.(((....))).)))	44.5	-130
GCATGCGAAAGCAATTGC ((((((....)))..)))	44.1	-81.8
GTTCACGAAAGTGAGAAC ((((((....)))..)))	37.5	-46.7
GAGCAGGGAAACCCGCTC ((((.((....)).))))	51.4	-143
GCGTGCGGAAACGCACAC (.(((((....))))).)	50.3	-35.7
GTGCTAGGAAACTAGCGC (.(((((....))))).)	53.5	-166

Sequence	Tm [1] [°C]	folding enthalpy [2] [kJ/mol]
GCGGCTGTCCGC ((((....))))	57.9	-118
GATCGTAATACGATC ((((((...))))))	53.5	-173
GCTCTGCGAAAGCGGGGC ((.(.((....)).).))	63.4	-116
GAAACCGGAAACGGTTTC (((((((....)))))))	65.7	-163
GGTGACGAAAGTCTACC ((((((....))).)))	49	-89.4
GAAGAGCGAAAGCTTTC (((.(((....))))))	31.1	-51.2
GCCCCGCGAAAGCCGTGC ((.(.((....)).).))	27.7	-64.8
CCGGAGAAATCCGG (((((....)))))	56.5	-89.7
GCGTCAGGACGC ((((....))))	56.5	-109
GGGGTGAAAACCCC (((((....)))))	66.6	-88.5
GCCCACGCGAAAGCGGGC (((..(((....))))))	61.8	-49.7
GTGTCCGAAAGGATCCAC ((((((....)))..)))	32.7	-43.6
GCTGATACGAAAGTAAGC (((..(((....))))))	33.9	-60.2
GATCTACGTCTAGATC ((((((....))))))	40.7	-86.7
GATCTCCTTGGAGATC ((((((....))))))	60.5	-199
GGCTTCCGAAAGGACGCC (((.(((....))).)))	57.2	-176
GCCTAGCGAAAGCATGGC (((..((....))..)))	61.2	-128
GTTTGAGGAAACTCGAAC (((.(((....))).)))	45.6	-132
GATCTCTTAGGAGATC ((((((....))))))	54.2	-159
GATCACTGCAGTGATC ((((((....))))))	61.7	-187
GGGGTACGAAAGTAACCC (((.(((....))).)))	60.9	-143
GGTTCGGGAAACCGGACC (((.(((....))).)))	58.3	-165
